Inhibition data for 26 molecules are collected here from ChEMBL document CHEMBL1148254, “Lead discovery of quinoxalinediones as an inhibitor of dipeptidyl peptidase-IV (DPP-IV) by high-throughput screening” (Bioorg Med Chem Lett, 2004).

Sequence of Dipeptidyl peptidase 4 (Rattus norvegicus) (P14740 whole entry, looked up): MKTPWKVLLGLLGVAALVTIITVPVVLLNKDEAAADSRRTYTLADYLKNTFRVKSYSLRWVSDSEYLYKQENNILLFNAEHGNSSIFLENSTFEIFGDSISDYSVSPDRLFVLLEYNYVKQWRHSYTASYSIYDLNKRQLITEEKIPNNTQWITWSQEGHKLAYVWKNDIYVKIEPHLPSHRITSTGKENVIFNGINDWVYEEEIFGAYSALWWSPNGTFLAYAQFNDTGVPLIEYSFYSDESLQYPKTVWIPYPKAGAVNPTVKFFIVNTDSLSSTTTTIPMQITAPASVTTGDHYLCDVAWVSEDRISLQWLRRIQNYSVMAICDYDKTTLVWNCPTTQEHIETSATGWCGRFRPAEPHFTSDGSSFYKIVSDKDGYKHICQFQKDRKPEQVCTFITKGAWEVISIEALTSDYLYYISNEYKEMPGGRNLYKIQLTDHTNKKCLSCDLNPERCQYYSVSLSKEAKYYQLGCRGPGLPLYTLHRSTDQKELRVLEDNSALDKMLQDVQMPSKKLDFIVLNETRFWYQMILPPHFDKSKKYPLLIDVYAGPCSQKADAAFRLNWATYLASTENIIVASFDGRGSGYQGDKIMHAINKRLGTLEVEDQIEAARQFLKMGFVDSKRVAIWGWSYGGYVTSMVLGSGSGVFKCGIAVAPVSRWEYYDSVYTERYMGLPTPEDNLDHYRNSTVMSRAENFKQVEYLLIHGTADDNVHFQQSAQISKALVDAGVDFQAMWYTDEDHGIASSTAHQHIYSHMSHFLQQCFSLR

This test concerns the target Dipeptidyl peptidase 4 (Rattus norvegicus) (UniProt P14740). Put plainly: Inhibitory activity against Dipeptidylpeptidase IV in rat. Also on record: concentration or dose not given beside the values. To be noted: concentration not given here. Summed up:
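Rat plasma was the enzyme source, incubated with Ala-Pro-AFC substrate (40) at room temperature, pH 7.8, for 1 h with or without test compound (20). Compounds were dissolved in DMSO, giving 5% DMSO in the assay mixture. Released AFC was read by fluorescence at 360 nm excitation and 485 nm emission, and a reference inhibitor was included.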
The molecule `Cc1ccccc1S(=O)(=O)NC(=O)Nn1c(=O)c(=O)[nH]c2ccccc21` displayed an inhibition of 12.3%. For `Cc1ccc(S(=O)(=O)NC(=O)Nn2c(=O)c(=O)[nH]c3cc(Cl)c(Cl)cc32)cc1` the value was 21%; for `O=c1[nH]c2cc(Cl)c(Cl)cc2n(NC(=S)Nc2ccccc2)c1=O`, 50%. In turn, `O=c1[nH]c2ccccc2n(NC(=S)Nc2ccccc2)c1=O` returned an inhibition of 26.5%. In turn, `Cc1ccc(S(=O)(=O)NC(=O)Nn2c(=O)c(=O)[nH]c3ccccc32)cc1` showed an inhibition of 12.3%.

Molecule `O=C(Nn1c(=O)c(=O)[nH]c2cc(Cl)c(Cl)cc21)NS(=O)(=O)c1ccccc1` yielded an inhibition of 23.7%. For the molecule `O=C(Nn1c(=O)c(=O)[nH]c2cc([N+](=O)[O-])ccc21)NS(=O)(=O)c1ccc(Cl)cc1`, the inhibition worked out at 66.8%. In turn, `Cc1ccccc1S(=O)(=O)NC(=O)Nn1c(=O)c(=O)[nH]c2cc([N+](=O)[O-])ccc21` showed an inhibition of 79.1%. For the molecule `O=C(NC(=O)c1ccccc1)Nn1c(=O)c(=O)[nH]c2ccccc21`, the inhibition stood at 13%. For `O=C(NC(=O)c1ccccc1)Nn1c(=O)c(=O)[nH]c2cc(Cl)ccc21` the value was 14.8%; for `O=C(NC(=S)Nn1c(=O)c(=O)[nH]c2cc(Cl)c(Cl)cc21)c1ccccc1`, 20.5%. The same measure for `CC/N=C(\S)Nn1c(=O)c(=O)[nH]c2ccccc21`: 40.1%. `Cc1ccccc1S(=O)(=O)NC(=O)Nn1c(=O)c(=O)[nH]c2cc(Cl)c(Cl)cc21` came in with an inhibition of 10.4%.

`O=C(Nn1c(=O)c(=O)[nH]c2cc(Cl)ccc21)NS(=O)(=O)c1ccccc1` yielded an inhibition of 17.3%. For `O=C(Nn1c(=O)c(=O)[nH]c2cc([N+](=O)[O-])ccc21)NS(=O)(=O)c1ccccc1` the value was 57.2%; for `Cc1ccccc1S(=O)(=O)NC(=O)Nn1c(=O)c(=O)[nH]c2cc(Cl)ccc21`, 26.4%. For `Cc1ccc(S(=O)(=O)NC(=O)Nn2c(=O)c(=O)[nH]c3cc([N+](=O)[O-])ccc32)cc1` the value was 48%. The same measure for `O=C(Nc1ccccc1)Nn1c(=O)c(=O)[nH]c2cc([N+](=O)[O-])ccc21`: 3.6%.

In turn, `O=C(Nn1c(=O)c(=O)[nH]c2ccccc21)NS(=O)(=O)c1ccccc1` had an inhibition of 14.1%. The same measure for `Cc1ccc(S(=O)(=O)NC(=O)Nn2c(=O)c(=O)[nH]c3cc(Cl)ccc32)cc1`: 20.5%; for `O=C(Nc1ccc(F)cc1F)Nn1c(=O)c(=O)[nH]c2cc([N+](=O)[O-])ccc21`: 5.1%. Regarding `O=C(Nc1cccc(Cl)c1)Nn1c(=O)c(=O)[nH]c2cc([N+](=O)[O-])ccc21`, the inhibition amounted to 6.6%. The same measure for `O=c1[nH]c2ccccc2n(NC(=S)NCc2ccccc2)c1=O`: 41.5%.

The molecule `O=C(NC(=O)c1ccccc1)Nn1c(=O)c(=O)[nH]c2cc([N+](=O)[O-])ccc21` returned an inhibition of 72.2%.

Consider `Cc1ccc(NC(=O)Nn2c(=O)c(=O)[nH]c3cc([N+](=O)[O-])ccc32)cc1`, for which the inhibition stood at 1%. `O=c1[nH]c2ccccc2n(NC(=S)Nc2cccc(Cl)c2)c1=O` displayed an inhibition of 32.1%.
